For ten compounds, Ki, Binding affinity and ED50 results are on record in ChEMBL document CHEMBL1126934, “Non-peptide ligands for opioid receptors. Design of kappa-specific agonists” (J Med Chem, 1993).

pKi: −log10 of the molar value. Some results are limits rather than exact numbers.

For assay [1], the target named is Mu-type opioid receptor (Rattus norvegicus, UniProt P33535). As to the kind of experiment: Binding affinity for mu opioid receptor was evaluated by displacing [3H]- diprenorphine. The method in brief:
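Rat brain minus cerebellum, homogenised in Tris-HCl pH 7.4, spun 40000g 30 min, membranes resuspended at 0.5 mg/mL protein in 50 mM Tris-HCl pH 7.6. Competition against [3H]diprenorphine; nonspecific binding defined with DAGO (100 nM). Ki via Cheng-Prusoff; triplicate curves, n = 5.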

Assay [2] addresses Delta-type opioid receptor (Rattus norvegicus) (UniProt P33533). The assay is described as follows: Binding affinity for rat delta opioid receptor was evaluated by displacing [3H]- diprenorphine.
For assay [3], the target named is T1, Kappa-type opioid receptor (Cavia porcellus, UniProt P41144). The assay is described as follows: Binding affinity for kappa opioid receptor was evaluated by displacing [3H]- diprenorphine.
Assay [4] addresses T1, Kappa-type opioid receptor.
In assay [5] the target is T1, Kappa-type opioid receptor. This is another data set of the same source.
For assay [6], the system named is Mus musculus. The assay is described as follows: Antinociceptive activity determined in mouse tail flick assay 30 min after sc injection (peak effect). It is filed as functional. The settings on record: 0.5 h. The method, boiled down: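 Male Swiss mice (20-25 g), tail flick nociceptive threshold, cutoff 8 s. Drug given sc; read 30 min after injection. ED50 with confidence limits by Litchfield and Wilcoxon method.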

Sequence of Delta-type opioid receptor (Rattus norvegicus) (P33533 whole entry): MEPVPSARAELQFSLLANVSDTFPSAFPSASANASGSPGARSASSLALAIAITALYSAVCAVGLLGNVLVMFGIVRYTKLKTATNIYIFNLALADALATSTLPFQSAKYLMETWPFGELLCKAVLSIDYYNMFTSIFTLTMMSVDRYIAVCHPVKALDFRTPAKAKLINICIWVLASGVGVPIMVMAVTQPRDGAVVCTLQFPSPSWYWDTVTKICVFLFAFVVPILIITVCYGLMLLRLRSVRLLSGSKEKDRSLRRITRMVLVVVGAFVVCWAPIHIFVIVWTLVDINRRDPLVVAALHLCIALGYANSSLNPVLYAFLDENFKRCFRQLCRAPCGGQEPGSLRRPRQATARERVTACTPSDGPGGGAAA
T1 sequence (P41144 whole entry): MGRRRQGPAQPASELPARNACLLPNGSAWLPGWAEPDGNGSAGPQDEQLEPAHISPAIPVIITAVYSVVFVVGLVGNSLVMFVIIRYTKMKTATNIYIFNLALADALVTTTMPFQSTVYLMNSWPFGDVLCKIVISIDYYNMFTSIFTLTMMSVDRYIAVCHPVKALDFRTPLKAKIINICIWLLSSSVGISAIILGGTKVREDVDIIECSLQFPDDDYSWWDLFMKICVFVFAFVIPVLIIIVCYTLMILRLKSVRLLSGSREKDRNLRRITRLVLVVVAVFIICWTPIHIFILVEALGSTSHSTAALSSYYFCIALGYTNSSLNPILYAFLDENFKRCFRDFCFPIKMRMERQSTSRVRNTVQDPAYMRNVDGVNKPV
Sequence of Mu-type opioid receptor (P33535 whole entry): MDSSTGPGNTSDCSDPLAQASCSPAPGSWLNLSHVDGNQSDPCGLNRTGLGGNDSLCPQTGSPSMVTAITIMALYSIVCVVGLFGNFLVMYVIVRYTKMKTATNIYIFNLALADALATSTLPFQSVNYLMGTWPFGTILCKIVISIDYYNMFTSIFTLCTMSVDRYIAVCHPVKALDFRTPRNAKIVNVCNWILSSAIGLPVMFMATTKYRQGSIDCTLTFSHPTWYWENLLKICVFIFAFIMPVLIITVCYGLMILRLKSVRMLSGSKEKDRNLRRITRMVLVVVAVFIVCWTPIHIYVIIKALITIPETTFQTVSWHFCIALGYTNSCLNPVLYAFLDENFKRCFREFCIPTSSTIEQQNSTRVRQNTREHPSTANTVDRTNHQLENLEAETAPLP

As to `CCC12CCN(CC3CC3)C(C(=O)c3ccc(O)cc31)C2C` (stereo not given), the pKi in assay [1] is 6.16.
Turning to `CCOC(=O)[C@]1(c2ccccc2)CC1CN1CC[C@@]2(C)c3cc(O)ccc3C[C@@H]1[C@@H]2C` (stereo not given in full), the Binding affinity in assay [2] was > 25 µM. The figures for the negative logarithm of the Ki (pKi) in assay [1] and in assay [3] were < 4.60 and 5.35, respectively.
Taken in the same sequence, the figures for `CCCOC(=O)[C@]1(c2ccccc2)CC1CN1CC[C@@]2(C)c3cc(O)ccc3C[C@@H]1[C@@H]2C` (stereo not given in full) were > 25 µM, < 4.60 and 5.19.
Taken in the same sequence, the figures for `CCCCOC(=O)[C@]1(c2ccccc2)CC1CN1CC[C@@]2(C)c3cc(O)ccc3C[C@@H]1[C@@H]2C` (stereo not given in full) were > 25 µM, < 4.60 and < 4.60.
On to `C[C@H]1[C@H]2Cc3ccc(O)cc3[C@]1(C)CCN2CC1C[C@]1(C(=O)O)c1ccccc1` (stereo not given in full), for which the pKi in assay [1] and in assay [3] was < 4.60 throughout.
Regarding `COC(=O)[C@]1(c2ccccc2)C[C@@H]1CN1CC[C@@]2(C)c3cc(O)ccc3C[C@@H]1[C@@H]2C`, the Binding affinity in assay [2] was > 25 µM. Moreover, the negative logarithm of the Ki (pKi) in assay [4] is 6.08; in assay [1] it was < 4.60; in assay [3], 6.06; in assay [5], 5.58. The compound further showed an ED50 in assay [6] of 4.52 mg/kg.
For `COC(=O)[C@]1(c2ccccc2)C[C@H]1CN1CC[C@@]2(C)c3cc(O)ccc3C[C@@H]1[C@@H]2C`, the Binding affinity in assay [2] was > 25 µM. The negative logarithm of the Ki (pKi) in assay [4] was 6.65; in assay [1], < 4.60; in assay [3], 6.62; in assay [5], 6.03.
In the case of `CN1CC[C@]23c4c5ccc(O)c4O[C@H]2[C@@H](O)C=C[C@H]3[C@H]1C5` [MORPHINE], the Binding affinity in assay [2] was 1.22 µM. The ED50 in assay [6] turned out to be 4.99 mg/kg.
Take `CC1[C@H]2Cc3ccc(O)cc3[C@]1(C)CCN2CCCc1ccccc1` (stereo not given in full): the negative logarithm of the Ki (pKi) in assay [1] is 6.08; in assay [3], 5.95.
On to `COC(=O)[C@@]1(c2ccccc2)C[C@@H]1CN1CC[C@@]2(C)c3cc(O)ccc3C[C@@H]1[C@@H]2C`, for which, in assay [2], the Binding affinity is > 25 µM. For the same compound, the negative-log Ki (pKi) was < 4.60 in assay [1] and 5.58 in assay [3].
